Data reported in ChEMBL document CHEMBL1148785, “Second generation tetrahydroquinoline-based protein farnesyltransferase inhibitors as antimalarials” (J Med Chem, 2007).

Assays:
Plasmodium falciparum [1] = test: Inhibition of Plasmodium falciparum protein farnesyltransferase at 50 nM by scintillation proximity assay
Plasmodium falciparum [2] = test: Antimalarial activity against Plasmodium falciparum 3D7; type: functional; conditions: Plasmodium falciparum, 3D7; read-out: ED50 (the source's name)
Summary of the method: (§1)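 Asynchronous culture in type A+ erythrocytes at 0.5% parasitemia and 0.5% hematocrit, grown in RPMI-1640 with 20% heat-inactivated human A+ plasma. Compound was serially diluted from a top final 5 µM, with DMSO vehicle as 100% growth. Plates ran 48 h at 37 °C under 5% CO2/5% O2/90% N2, then [3H]-hypoxanthine (0.3 µCi) for 24 h. Filter-harvested counts were corrected for the uninfected-RBC background. ED50 by linear regression; duplicates averaged.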

Plasmodium falciparum [3] = test: Antimalarial activity against Plasmodium falciparum K1; type: functional; conditions: Plasmodium falciparum, K1; read-out: ED50 (the source's name); summary of the method: as §1
Plasmodium falciparum [4] = test: Inhibition of Plasmodium falciparum protein farnesyltransferase at 0.5 nM by scintillation proximity assay
Plasmodium falciparum [5] = test: Inhibition of Plasmodium falciparum protein farnesyltransferase at 5 nM by scintillation proximity assay

| SMILES | inhibition (Plasmodium falciparum [1]) | EC50 (Plasmodium falciparum [2]) | EC50 (Plasmodium falciparum [3]) | inhibition (Plasmodium falciparum [4]) | inhibition (Plasmodium falciparum [5]) |
| --- | --- | --- | --- | --- | --- |
| Cn1cnc(CN2CC(N(CC(=O)NC(C)(C)C)S(=O)(=O)c3ccccc3)Cc3cc(-c4ccccc4)ccc32)c1 (stereo not given) | 8% | 2800 nM | 2800 nM | 0% | 0% |
| COc1ccc(S(=O)(=O)N(Cc2ccccc2F)C2Cc3cc(C#N)ccc3N(Cc3cncn3C)C2)cc1 (stereo not given) | 66% | 900 nM | 1000 nM | 13% | 22% |
| CCOC(=O)N1CCC(CN(C2Cc3cc(C#N)ccc3N(Cc3cncn3C)C2)S(=O)(=O)c2cn(C)cn2)CC1 (stereo not given) | 98% | 14 nM | 7 nM | 49% | 96% |
| Cn1cnc(CN2CC(N(CCNC(=O)OC(C)(C)C)S(=O)(=O)c3cn(C)cn3)Cc3cc(-c4ccccc4)ccc32)c1 (stereo not given) | 98% | 2400 nM | 750 nM | 18% | 81% |
| Cn1cnc(S(=O)(=O)N(Cc2ncoc2-c2ccccc2)C2Cc3cc(C#N)ccc3N(Cc3cncn3C)C2)c1 (stereo not given) | 92% | 490 nM | 890 nM | 0% | 20% |
| Cn1cnc(S(=O)(=O)N(Cc2ccc(S(C)(=O)=O)cc2)C2Cc3cc(C#N)ccc3N(Cc3cncn3C)C2)c1 (stereo not given) | 100% | 6 nM | 10 nM | 82% | 99% |
| COC(=O)N1CCC(CN(C2Cc3cc(C#N)ccc3N(Cc3cncn3C)C2)S(=O)(=O)c2ccc3c(c2)OCCCO3)CC1 (stereo not given) | 99% | 138 nM | 105 nM | 24% | 81% |
| CC(C)NC(=O)c1ccc2c(c1)CC(N(CC(=O)NC(C)(C)C)S(=O)(=O)c1cn(C)cn1)CN2Cc1cncn1C (stereo not given) | 46% | 4000 nM | 2600 nM | 14% | 7% |
| CN(C1Cc2cc(-c3ccccc3)ccc2N(Cc2cn(C)cn2)C1)S(=O)(=O)c1cn(C)cn1 (stereo not given) | 88% | > 5000 nM | > 5000 nM | 10% | 38% |
| Cn1cnc(CN2CC(N(CC(=O)NC(C)(C)C)S(=O)(=O)c3cccs3)Cc3cc(-c4ccccc4)ccc32)c1 (stereo not given) | 10% | 3500 nM | > 5000 nM | 4% | 1% |
| COC(=O)NCCN(C1Cc2cc(C#N)ccc2N(Cc2cncn2C)C1)S(=O)(=O)c1ccccn1 (stereo not given) | 90% | 510 nM | 400 nM | 14% | 47% |
| Cn1cnc(S(=O)(=O)N(CCc2c[nH]c3ccccc23)C2Cc3cc(C#N)ccc3N(Cc3cncn3C)C2)c1 (stereo not given) | 97% | 130 nM | 130 nM | 55% | 91% |
| Cn1cncc1CN1CC(N(CCC2(C)OCC(C)(C)CO2)S(=O)(=O)c2ccccn2)Cc2cc(C#N)ccc21 (stereo not given) | 95% | 440 nM | 240 nM | 18% | 66% |
| Cn1cncc1CN1CC(N(CC2CCN(C(=O)c3ccco3)CC2)S(=O)(=O)c2ccccn2)Cc2cc(C#N)ccc21 (stereo not given) | 92% | 80 nM | 93 nM | 92% | 51% |
| Cn1cncc1CN1CC(N(Cc2ccc(S(C)(=O)=O)cc2)S(=O)(=O)c2ccccc2)Cc2cc(C#N)ccc21 (stereo not given) | 99% | 165 nM | 330 nM | 38% | 91% |
| COC(=O)N1CCC(CN(C2Cc3cc(C#N)ccc3N(Cc3cncn3C)C2)S(=O)(=O)c2cn(C)c(C)n2)CC1 (stereo not given) | 100% | 60 nM | 75 nM | 39% | 96% |
| Cn1cncc1CN1CC(N(Cc2cccc3cccnc23)S(=O)(=O)c2ccccn2)Cc2cc(C#N)ccc21 (stereo not given) | 88% | 1740 nM | 1320 nM | 17% | 46% |
| Cn1cncc1CN1CC(N(CC(=O)NC(C)(C)C)S(=O)(=O)CCN2C(=O)c3ccccc3C2=O)Cc2cc(C#N)ccc21 (stereo not given) | 60% | > 5000 nM | > 5000 nM | 14% | 21% |
| Cn1cncc1CN1CC(N(CCc2ccccc2F)S(=O)(=O)c2ccccn2)Cc2cc(C#N)ccc21 (stereo not given) | 98% | 120 nM | 600 nM | 22% | 81% |
| Cn1cnc(CN2CC(N(CCS(C)(=O)=O)S(=O)(=O)c3cn(C)cn3)Cc3cc(-c4ccccc4)ccc32)c1 (stereo not given) | 99% | 400 nM | 700 nM | 29% | 91% |
| Cn1cnc(S(=O)(=O)N(CCCCN2C(=O)c3ccccc3C2=O)C2Cc3cc(C#N)ccc3N(Cc3cncn3C)C2)c1 (stereo not given) | 97% | 40 nM | 130 nM | 90% | 96% |

| SMILES | inhibition (Plasmodium falciparum [1]) | EC50 (Plasmodium falciparum [2]) | EC50 (Plasmodium falciparum [3]) | inhibition (Plasmodium falciparum [4]) | inhibition (Plasmodium falciparum [5]) |
| --- | --- | --- | --- | --- | --- |
| Cn1cnc(S(=O)(=O)N(Cc2ccc(C#N)cc2)C2Cc3cc(C#N)ccc3N(Cc3cncn3C)C2)c1 (stereo not given) | 96% | 70 nM | 55 nM | 54% | 90% |
| CC(=O)Nc1ccc(S(=O)(=O)N(Cc2ccccc2F)C2Cc3cc(C#N)ccc3N(Cc3cncn3C)C2)cc1 (stereo not given) | 25% | 150 nM | 150 nM | 4% | 4% |
| COC(=O)N1CCC(CN(C2Cc3cc(C#N)ccc3N(Cc3cncn3C)C2)S(=O)(=O)c2ncn(C)c2C)CC1 (stereo not given) | 100% | 35 nM | < 20 nM | 49% | 97% |
| CN(C)S(=O)(=O)N(Cc1ccccc1F)C1Cc2cc(C#N)ccc2N(Cc2cncn2C)C1 (stereo not given) | 62% | 360 nM | 3600 nM | 8% | 10% |
| CC(C)OC(=O)N1CCC(CN(C2Cc3cc(C#N)ccc3N(Cc3cncn3C)C2)S(=O)(=O)c2ccccn2)CC1 (stereo not given) | 97% | 50 nM | 50 nM | 90% | 36% |
| CC(C)COC(=O)N1CCC(CN(C2Cc3cc(C#N)ccc3N(Cc3cncn3C)C2)S(=O)(=O)c2cn(C)cn2)CC1 (stereo not given) | 98% | 10 nM | 5.5 nM | 24% | 90% |
| Cn1cnc(S(=O)(=O)N(Cc2ccc(S(C)(=O)=O)cc2Cl)C2Cc3cc(C#N)ccc3N(Cc3cncn3C)C2)c1 (stereo not given) | 99% | 57 nM | < 20 nM | 69% | 98% |
| COC(=O)N(C)CCCCN(C1Cc2cc(C#N)ccc2N(Cc2cncn2C)C1)S(=O)(=O)c1ccccn1 (stereo not given) | 90% | 230 nM | 400 nM | 15% | 59% |
| COC(=O)N1CCC(CN(C2Cc3cc(C#N)ccc3N(Cc3cncn3C)C2)S(=O)(=O)c2cccc3nonc23)CC1 (stereo not given) | 99% | 135 nM | 100 nM | 31% | 89% |
| COC(=O)N1CCC(CN(C2Cc3cc(C#N)ccc3N(Cc3cccnc3)C2)S(=O)(=O)c2ccccn2)CC1 (stereo not given) | 35% | 3400 nM | 3000 nM | 3% | 12% |
| Cn1cncc1CN1CC(N(Cc2ccc(S(C)(=O)=O)cc2)S(=O)(=O)c2ccccc2Cl)Cc2cc(C#N)ccc21 (stereo not given) | 99% | 400 nM | 800 nM | 16% | 87% |
| Cn1cc(S(=O)(=O)N(Cc2ccc(S(C)(=O)=O)cc2)C2Cc3cc(C#N)ccc3N(Cc3cncn3C)C2)cn1 (stereo not given) | 97% | 75 nM | 60 nM | 36% | 88% |
| Cn1cnc(S(=O)(=O)N(CCN)C2Cc3cc(C#N)ccc3N(Cc3cncn3C)C2)c1 (stereo not given) | 72% | > 5000 nM | > 5000 nM | 0% | 15% |
| COC(=O)N1CCC(CN(C2Cc3cc(C#N)ccc3N(C(C)c3cnc[nH]3)C2)S(=O)(=O)c2ccccn2)CC1 (stereo not given) | 96% | 650 nM | 650 nM | 12% | 79% |
| CN(C)CCCN(C1Cc2cc(C#N)ccc2N(Cc2cncn2C)C1)S(=O)(=O)c1cn(C)cn1 (stereo not given) | 34% | 2600 nM | > 5000 nM | 0% | 9% |
| Cn1cnc(S(=O)(=O)NC2Cc3cc(-c4ccccc4)ccc3N(Cc3cncn3C)C2)c1 (stereo not given) | 80% | 3500 nM | > 5000 nM | 14% | 31% |
| C=C(C)CN(C1Cc2cc(-c3ccccc3)ccc2N(Cc2cn(C)cn2)C1)S(=O)(=O)c1cn(C)cn1 (stereo not given) | 99% | 640 nM | 475 nM | 22% | 89% |
| Cn1cnc(S(=O)(=O)N(CCc2ccccc2F)C2Cc3cc(C#N)ccc3N(Cc3cncn3C)C2)c1 (stereo not given) | 100% | 16 nM | 16 nM | 43% | 98% |
| Cn1cnc(S(=O)(=O)N(CCNC(=O)OC(C)(C)C)C2Cc3cc(C#N)ccc3N(Cc3cncn3C)C2)c1 (stereo not given) | 99% | 460 nM | 75 nM | 28% | 90% |
| COC(=O)N1CCC(CN(C2Cc3cc(C#N)ccc3N(Cc3cncn3C)C2)S(C)(=O)=O)CC1 (stereo not given) | 66% | 2700 nM | > 5000 nM | 0% | 5% |
